We go through two molecules from ChEMBL document CHEMBL1828573, “Synthesis and biological evaluation of the glycoside (25R)-3β,16β-diacetoxy-22-oxocholest-5-en-26-yl β-d-glucopyranoside: a selective anticancer agent in cervicouterine cell lines” (Eur J Med Chem, 2011).

Calls of active or inactive are those of the source. No cut-off for these calls is given here.

Series [1] has as its system Ca-Ski. Nature of the series: Antiproliferative activity human CaSki cells after 24 hrs by crystal violet staining. It is filed as functional, cell-based. A digest of the protocol: (§1)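 Cells in RPMI-1640 with 5% newborn calf serum, 37 °C, 5% CO2, exponential phase. Seeded at 7500 cells/well and grown 24 h, then exposed over a concentration range in ethanol vehicle; controls got 1% ethanol. After 24 h, crystal violet staining with absorbance at 590 nm. IC50 taken from the decrease in cell population.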

The nature of series [2]: Cytotoxicity against human PHA-stimulated lymphocytes assessed as LDH release at 33.9 uM after 72 hrs by spectrophotometry. It is filed as cell-based. Conditions: lymphocyte. An outline of the steps:
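Lymphocytes exposed to compound or ethanol (10 µL/mL); PHA-activated lymphocytes (15 µL/mL) served as control. After 72 h, LDH released into the culture supernatant measured. Mean ± S.D. of three independent experiments with three repetitions.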
(Release of lactate dehydrogenase indicates damage to the cell membrane.)

Series [3] has as its system Ca-Ski. The experiment in a line: Cytotoxicity against human CaSki cells assessed as LDH release at IC50 after 24 hrs by spectrophotometry. It is filed as functional.
In series [4] the test system is Ca-Ski. Nature of the series: Cell cycle arrest at G1-phase in human CaSki cells at 29.5 to 33.9 uM after 24 hrs using propidium iodine staining by flow cytometry. It is filed as functional, cell-based. An outline of the steps: (§2)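 Seeded at 10^5 cells/mL and grown 24 h, then exposed to 33.9 or 29.5 µM. Harvested with versene and fixed/permeabilized in 50% methanol in PBS. Treated with RNase (2.5 U/mL), stained with propidium iodide (0.2 mg/mL), DNA content analysed by G1, S, G2/M and SubG1.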
(A flow cytometer gives signals particle by particle.)

Series [5] deals with Ca-Ski. The experiment in a line: Induction of apoptosis in human CaSki cells assessed as induction of active caspase-3 expression at 29.5 to 33.9 uM using FITC/DAPI staining by epifluorescence microscopy. It is filed as functional, cell-based. An outline of the steps: (§3)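 Seeded at 5 × 10^4 cells/mL in RPMI-1640 with 5% NCS for 24 h, then treated with 33.9 or 29.5 µM. Formaldehyde fixation 15 min, 0.5% Triton X-100 permeabilization, blocking. Rabbit anti-active caspase-3 (1:50), then FITC goat anti-rabbit (1:200). DAPI counterstain; fluorescence microscopy.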

Series [6] concerns HeLa. Nature of the series: Induction of apoptosis in human HeLa cells assessed as induction of active caspase-3 expression at 29.5 to 33.9 uM using FITC/DAPI staining by epifluorescence microscopy. It is filed as functional, cell-based. A digest of the protocol: as §3
In series [7] the test system is Ca-Ski. The experiment in a line: Induction of apoptosis in human CaSki cells assessed as decrease in DNA level at 29.5 to 33.9 uM after 24 hrs using propidium iodine staining by flow cytometry. It is filed as functional, cell-based. A digest of the protocol:
as §2

A short description of series [8]: Cell cycle arrest at G2/M-phase in human ViBo cells at 29.5 to 33.9 uM after 24 hrs using propidium iodine staining by flow cytometry. It is filed as functional, cell-based. An outline of the steps:
as §2

Series [9] deals with HeLa. Nature of the series: Cytotoxicity against human HeLa cells assessed as LDH release at IC50 after 24 hrs by spectrophotometry. It is filed as functional.
In series [10] the test system is HeLa. Nature of the series: Cell cycle arrest at S-phase in human HeLa cells at 29.5 to 33.9 uM after 24 hrs using propidium iodine staining by flow cytometry. It is filed as functional, cell-based. A digest of the protocol:
as §2

Series [11] can be described thus: Cytotoxicity against human ViBo cells assessed as LDH release at IC50 after 24 hrs by spectrophotometry. It is filed as functional.
Series [12] relates to Ca-Ski. Nature of the series: Cell cycle arrest at G2/M-phase in human CaSki cells at 29.5 to 33.9 uM after 24 hrs using propidium iodine staining by flow cytometry. It is filed as functional, cell-based. A digest of the protocol:
as §2

Series [13] relates to ViBo. The experiment in a line: Induction of apoptosis in human ViBo cells assessed as induction of active caspase-3 expression at 29.5 to 33.9 uM using FITC/DAPI staining by epifluorescence microscopy. It is filed as functional, cell-based. An outline of the steps: as §3
In series [14] the test system is HeLa. The experiment in a line: Induction of apoptosis in human HeLa cells assessed as DNA fragmentation at IC50 after 24 hrs by TUNEL assay. It is filed as functional, cell-based.
Series [15] relates to Ca-Ski. The experiment in a line: Induction of apoptosis in human CaSki cells assessed as increase in cell nuclei released from broken cell at 29.5 to 33.9 uM after 24 hrs using propidium iodine staining by flow cytometry. It is filed as functional, cell-based. A digest of the protocol:
as §2

Series [16] has as its system ViBo. Nature of the series: Induction of apoptosis in human ViBo cells assessed as DNA fragmentation at IC50 after 24 hrs by TUNEL assay. It is filed as functional, cell-based.
Series [17] can be described thus: Cell cycle arrest at S-phase in human ViBo cells at 29.5 to 33.9 uM after 24 hrs using propidium iodine staining by flow cytometry. It is filed as functional, cell-based. A digest of the protocol: as §2
Series [18] concerns PBMC. Nature of the series: Antiproliferative activity human PBMC assessed as proliferating cells at 33.9 uM after 72 hrs using FITC-A staining by flow cytometry. It is filed as cell-based. A digest of the protocol:
(§4)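 Enriched lymphocytes from one healthy donor: non-adherent cells kept after 1 h at 37 °C. Labelled with CFSE for 15 min at room temperature in the dark, quenched with NCS, washed. Plated at 2 × 10^5 cells/well, unstimulated, PHA-stimulated or treated, with ethanol 1% vehicle control. Five replicates, 72 h at 37 °C. Then 1% formaldehyde fixation and flow cytometry, ≥20,000 events.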

The subject of series [19] is Ca-Ski. Nature of the series: Cell cycle arrest at S-phase in human CaSki cells at 29.5 to 33.9 uM after 24 hrs using propidium iodine staining by flow cytometry. It is filed as functional, cell-based. An outline of the steps:
as §2

In series [20] the test system is PBMC. Nature of the series: Antiproliferative activity human PBMC assessed as non-proliferating cells at 33.9 uM after 72 hrs using FITC-A staining by flow cytometry. It is filed as cell-based. An outline of the steps: as §4
The test system of series [21] is Ca-Ski. Nature of the series: Induction of apoptosis in human CaSki cells assessed as DNA fragmentation at IC50 after 24 hrs by TUNEL assay. It is filed as functional, cell-based.
Series [22] concerns HeLa. Nature of the series: Cell cycle arrest at G2/M-phase in human HeLa cells at 29.5 to 33.9 uM after 24 hrs using propidium iodine staining by flow cytometry. It is filed as functional, cell-based. A digest of the protocol: as §2
Series [23] in a line: Antiproliferative activity human ViBo cells after 24 hrs by crystal violet staining. It is filed as functional, cell-based. An outline of the steps:
as §1

Series [24] concerns HeLa. Nature of the series: Antiproliferative activity human HeLa cells after 24 hrs by crystal violet staining. It is filed as functional, cell-based. An outline of the steps:
as §1

In the case of `CC(=O)O[C@H]1CC[C@@]2(C)C(=CC[C@H]3[C@@H]4C[C@H](OC(C)=O)[C@H]([C@H](C)C(=O)CC[C@@H](C)CO)[C@@]4(C)CC[C@@H]32)C1`, it took 47.1 µM to reach half-maximal inhibition in series [1] (IC50).
Regarding `CC(=O)O[C@H]1CC[C@@]2(C)C(=CC[C@H]3[C@@H]4C[C@H](OC(C)=O)[C@H]([C@H](C)C(=O)CC[C@@H](C)CO[C@@H]5O[C@H](CO)[C@@H](O)[C@H](O)[C@H]5O)[C@@]4(C)CC[C@@H]32)C1`, the Activity result in [2] is on record as “Non-toxic”; in series [3], 1%; in series [9] it was 6%; in series [11] it was 11%; in [18], 72.09%; in series [20], 27.91%. For the same molecule, in [1], the Activity result is “Dose-dependent effect”. The result in series [4], in [12] and in [19] was inactive. Also, the result in series [5], in series [6], in [7], in [8], in series [10] and in series [13] was Active. In addition, the result in series [14], in [15], in [16], in series [17], in series [21] and in series [22] was Active. In addition, the IC50 in series [23] is 29.5 µM; in series [1], 33.9 µM; in [24], 29.5 µM.

A word on the IC50: it is the concentration that gives 50% inhibition. Higher therefore signals weaker potency.
